Laboratory results published in ChEMBL document CHEMBL2169842, “Structure-activity relationship in the antitumor activity of 6-, 8- or 6,8-substituted 3-benzylamino-β-carboline derivatives” (Bioorg Med Chem Lett, 2012).
Calls of active or inactive are those of the source. The calls are words filed in the database; no cut-off is given here.

Experiments:
HEK-293T = assay: Cytotoxicity against human 293T cells after 24 to 72 hrs by MTT assay; assay type: cell-based
How it was run: (§1)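 MTT assay. IC50 taken as the drug concentration giving 50% inhibition of cell growth. Values are mean ± S.D. of four independent experiments, each run in triplicate.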

[1] = Cytotoxicity against human HeLaS3 cells after 24 to 72 hrs by MTT assay; assay type: functional, cell-based; details: HeLa S3; how it was run: as §1
[2] = Cytotoxicity against mouse Sarcoma 180 cells after 24 to 72 hrs by MTT assay; assay type: functional, cell-based; how it was run: as §1
[3] = Cell cycle arrest in human HeLaS3 cells assessed as accumulation at G2/M phase after 48 hrs using propidium iodide staining by flow cytometry (reference value: 16.21%); assay type: functional, cell-based; details: HeLa S3
How it was run: (§2)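 HeLa S-3 cells incubated without (control) or with compound for 9, 24 or 48 h, then fixed and stained with propidium iodide. DNA content read by flow cytometry. Populations given as percent in sub-G1, G1, S and G2/M phases.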

[4] = Cell cycle arrest in human HeLaS3 cells assessed as accumulation at S phase after 48 hrs using propidium iodide staining by flow cytometry (reference value: 6.36%); assay type: functional, cell-based; details: HeLa S3
[5] = Cell cycle arrest in human HeLaS3 cells assessed as accumulation at G2/M phase after 24 hrs using propidium iodide staining by flow cytometry (reference value: 16.21%); assay type: functional, cell-based; details: HeLa S3; how it was run: as §2
[6] = Cell cycle arrest in human HeLaS3 cells assessed as accumulation at G1 phase after 48 hrs using propidium iodide staining by flow cytometry (reference value: 75.29%); assay type: functional, cell-based; details: HeLa S3; how it was run: as §2
[7] = Cell cycle arrest in human HeLaS3 cells assessed as accumulation at S phase after 9 hrs using propidium iodide staining by flow cytometry (reference value: 6.36%); assay type: functional, cell-based; details: HeLa S3
[8] = Cell cycle arrest in human HeLaS3 cells assessed as accumulation at G1 phase after 9 hrs using propidium iodide staining by flow cytometry (reference value: 75.29%); assay type: functional, cell-based; details: HeLa S3; how it was run: as §2
[9] = Cell cycle arrest in human HeLaS3 cells assessed as accumulation at G2/M phase after 9 hrs using propidium iodide staining by flow cytometry (reference value: 16.21%); assay type: functional, cell-based; details: HeLa S3; how it was run: as §2
[10] = Cell cycle arrest in human HeLaS3 cells assessed as accumulation at sub-G1 phase after 24 hrs using propidium iodide staining by flow cytometry (reference value: 2.41%); assay type: functional, cell-based; details: HeLa S3; how it was run: as §2
HeLa S3 [11] = assay: Induction of apoptosis in human HeLaS3 cells assessed as formation of chromatin condensation and fragmented nuclei after 48 hrs by Hoechst 33342 staining; assay type: functional, cell-based
How it was run: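 HeLa S-3 cells treated with compound for 48 h, then stained with Hoechst 33342. Nuclear chromatin examined by fluorescence microscopy for condensation and fragmented nuclei, with untreated cells as comparison.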

[12] = Cell cycle arrest in human HeLaS3 cells assessed as accumulation at G1 phase after 24 hrs using propidium iodide staining by flow cytometry (reference value: 75.29%); assay type: functional, cell-based; details: HeLa S3; how it was run: as §2
[13] = Cell cycle arrest in human HeLaS3 cells assessed as accumulation at S phase after 24 hrs using propidium iodide staining by flow cytometry (reference value: 6.36%); assay type: functional, cell-based; details: HeLa S3
[14] = Cell cycle arrest in human HeLaS3 cells assessed as accumulation at sub-G1 phase after 9 hrs using propidium iodide staining by flow cytometry (reference value: 2.41%); assay type: functional, cell-based; details: HeLa S3; how it was run: as §2
HeLa S3 [15] = assay: Induction of apoptosis in human HeLaS3 cells assessed as DNA fragmentation after 48 hrs agarose-gel electrophoresis; assay type: functional, cell-based
How it was run: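 HeLa S-3 cells treated with compound for 48 h. Genomic DNA extracted and run on a 2% agarose gel beside a 100 bp ladder marker to detect DNA fragmentation.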

[16] = Cell cycle arrest in human HeLaS3 cells assessed as accumulation at sub-G1 phase after 48 hrs using propidium iodide staining by flow cytometry (reference value: 2.41%); assay type: functional, cell-based; details: HeLa S3; how it was run: as §2

Row | SMILES | IC50 (HEK-293T) [µM] | IC50 [1] [µM] | IC50 [2] [µM] | other results
1 | Clc1cc(NCc2ccco2)c2[nH]c3cnc(NCc4ccccc4)cc3c2c1 | 3.1 | 3.8 |  | 
2 | Nc1cc2c(cn1)[nH]c1c(NC(=O)c3ccccc3)cc(Cl)cc12 |  | 26.1 | 12.4 | 
3 | CC(=O)Nc1cc(Cl)cc2c1[nH]c1cnc(NCc3ccccc3)cc12 | 15 | 21 | 16.2 | 
4 | Nc1cc2c(cn1)[nH]c1ccccc12 |  | 66 | 41 | 
5 | O=C(Nc1cc(Cl)cc2c1[nH]c1cnc(NCc3ccccc3)cc12)c1ccccc1 | 4.8 | 4.6 | 2.8 | Activity [3]: 55.3%; Activity [4]: 11.1%; Activity [5]: 40.1%; Activity [6]: 11.7%; Activity [7]: 10.4%; Activity [8]: 33.9%; Activity [9]: 49.1%; Activity [10]: 14.8%; Activity (HeLa S3 [11]): Active; Activity [12]: 32.4%; Activity [13]: 12.7%; Activity [14]: 6.59%; Activity (HeLa S3 [15]): Active; Activity [16]: 22%
6 | CCCC(=O)Nc1cc(Cl)cc2c1[nH]c1cnc(NCc3ccccc3)cc12 | 2.3 | 2.6 | 1.35 | 
7 | c1ccc(Oc2cccc(CNc3cc4c(cn3)[nH]c3ccccc34)c2)cc1 |  | 0.074 | 0.03 | 
8 | CNc1cccc2c1[nH]c1cnc(N)cc12 |  | 12 |  | 
9 | c1ccc(CNc2cc3c(cn2)[nH]c2ccccc23)cc1 |  | 0.11 | 0.44 | Activity [3]: 52.8%; Activity [4]: 16.2%; Activity [5]: 67.7%; Activity [6]: 12.2%; Activity [7]: 14.3%; Activity [8]: 22.6%; Activity [9]: 57%; Activity [10]: 16.2%; Activity (HeLa S3 [11]): Active; Activity [12]: 6.93%; Activity [13]: 9.18%; Activity [14]: 6.08%; Activity (HeLa S3 [15]): Active; Activity [16]: 18.8%
10 | CCCCC(=O)Nc1cccc2c1[nH]c1cnc(N)cc12 |  | 56 | 38 | 
11 | O=[N+]([O-])c1ccc2[nH]c3cnc(NCc4ccccc4)cc3c2c1 |  | 28 |  | 
12 | Nc1cc2c(cn1)[nH]c1ccc(Cl)cc12 |  | 71 | 29 | 
13 | CCC(=O)Nc1cc(Cl)cc2c1[nH]c1cnc(NCc3ccccc3)cc12 | 5.8 | 9.9 | 5.4 | 
14 | O=C(Nc1cc(Cl)cc2c1[nH]c1cnc(NCc3ccccc3)cc12)c1ccccn1 | 4 | 3.7 | 1.9 | 
15 | O=C(Nc1cc(Cl)cc2c1[nH]c1cnc(NCc3ccccc3)cc12)C(F)(F)C(F)(F)F |  | 9.2 | 6.1 | 
16 | Clc1cc(Cl)c2[nH]c3cnccc3c2c1 |  | 0.2 |  | 
17 | O=C(Nc1cc(Cl)cc2c1[nH]c1cnc(NCc3ccccc3)cc12)c1cccnc1 | 10 | 15 | 8.3 | 
18 | Clc1cc(NCc2ccccn2)c2[nH]c3cnc(NCc4ccccc4)cc3c2c1 | 1.1 | 1.5 | 1 | 
19 | CNc1ccc2[nH]c3cnc(NCc4ccccc4)cc3c2c1 |  | 10 |  | 
20 | Nc1ccc2[nH]c3cnc(NCc4ccccc4)cc3c2c1 |  | 11 |  | 
21 | CCCCC(=O)Nc1cc(Cl)cc2c1[nH]c1cnc(N)cc12 |  | 27 | 18.1 | 
22 | Clc1cc(NCc2cccs2)c2[nH]c3cnc(NCc4ccccc4)cc3c2c1 | 4 | 4.2 | 1.69 | 
23 | CC(C)C(=O)Nc1cc(Cl)cc2c1[nH]c1cnc(NCc3ccccc3)cc12 | 8 | 9 | 8 | 
24 | Clc1cc(NCc2ccccc2)c2[nH]c3cnc(NCc4ccccc4)cc3c2c1 | 3.8 | 4.2 | 2.6 | 
25 | CCCCCC(=O)Nc1cc(Cl)cc2c1[nH]c1cnc(NCc3ccccc3)cc12 | 1.4 | 2.13 | 0.92 | 
26 | O=C(Nc1cc(Cl)cc2c1[nH]c1cnc(NCc3ccccc3)cc12)C(F)(F)F |  | 6.3 | 5.1 | 

Row | SMILES | IC50 (HEK-293T) [µM] | IC50 [1] [µM] | IC50 [2] [µM] | other results
27 | O=C(Nc1cc(Cl)cc2c1[nH]c1cnc(NCc3ccccc3)cc12)c1ccncc1 | 8 | 13 | 7.9 | 
28 | c1ccc(CNc2cc3c(cn2)[nH]c2ccc(NCc4ccco4)cc23)cc1 |  | 15 |  | 
29 | c1ccc(CNc2ccc3[nH]c4cnc(NCc5ccccc5)cc4c3c2)cc1 |  | 21 |  | 
30 | CS(=O)(=O)Nc1ccc2[nH]c3cnc(NCc4ccccc4)cc3c2c1 |  | 19 |  | 
31 | Nc1cc(Cl)cc2c1[nH]c1cnc(NCc3ccccc3)cc12 | 9.8 | 6.09 | 3.24 | 
32 | O=C(Nc1cccc2c1[nH]c1cnc(NCc3ccccc3)cc12)c1ccccc1 |  | 0.141 |  | Activity [3]: 63.4%; Activity [4]: 9.05%; Activity [5]: 71.1%; Activity [6]: 9.36%; Activity [7]: 9.4%; Activity [8]: 21.1%; Activity [9]: 65.6%; Activity [10]: 5.87%; Activity (HeLa S3 [11]): Active; Activity [12]: 12.8%; Activity [13]: 10.2%; Activity [14]: 3.89%; Activity (HeLa S3 [15]): Active; Activity [16]: 18.2%
33 | CS(=O)(=O)Nc1cc(Cl)cc2c1[nH]c1cnc(NCc3ccccc3)cc12 |  | 8 |  | 
34 | Clc1ccc2[nH]c3cnc(NCc4ccccc4)cc3c2c1 |  | 2.8 | 1.8 | Activity [3]: 49%; Activity [4]: 11.3%; Activity [5]: 69.5%; Activity [6]: 18.2%; Activity [7]: 10.9%; Activity [8]: 33%; Activity [9]: 46.9%; Activity [10]: 14.6%; Activity (HeLa S3 [11]): Active; Activity [12]: 8.2%; Activity [13]: 7.74%; Activity [14]: 9.14%; Activity (HeLa S3 [15]): Active; Activity [16]: 21.4%
35 | CCCCC(=O)Nc1cc(Cl)cc2c1[nH]c1cnc(NCc3ccccc3)cc12 | 0.5 | 0.99 | 0.53 | 
36 | CCNc1cc(Cl)cc2c1[nH]c1cnc(NCc3ccccc3)cc12 | 0.36 | 0.27 | 0.24 | 
37 | O=C(Nc1cc(Cl)cc2c1[nH]c1cnc(NCc3ccccc3)cc12)C(F)(F)C(F)(F)C(F)(F)F |  | 7 | 5.2 | 
38 | CNc1cccc2c1[nH]c1cnc(NCc3cccc(Oc4ccccc4)c3)cc12 |  | 0.032 |  | 
39 | CCCNc1cc(Cl)cc2c1[nH]c1cnc(NCc3ccccc3)cc12 | 2 | 2.9 | 1.36 | 
40 | CC(C)Nc1cc(Cl)cc2c1[nH]c1cnc(NCc3ccccc3)cc12 | 0.7 | 1.1 |  | 
41 | CNc1cccc2c1[nH]c1cnc(NCc3ccccc3)cc12 |  | 0.046 | 0.024 | 
42 | Clc1cc(NCc2cccnc2)c2[nH]c3cnc(NCc4ccccc4)cc3c2c1 | 1 | 1.2 | 0.76 | 
43 | CNc1cc(Cl)cc2c1[nH]c1cnc(NCc3ccccc3)cc12 | 0.35 | 0.2 | 0.25 | 
44 | O=C(Nc1ccc2[nH]c3cnc(NCc4ccccc4)cc3c2c1)c1ccccc1 |  | 10 |  | 
45 | Nc1cc2c(cn1)[nH]c1c(NC(=O)c3ccccc3)cccc12 |  | 118 | 98 | 
46 | CCS(=O)(=O)Nc1cc(Cl)cc2c1[nH]c1cnc(NCc3ccccc3)cc12 |  | 4.84 |  | 
47 | Clc1cc(NCc2ccncc2)c2[nH]c3cnc(NCc4ccccc4)cc3c2c1 | 1.4 | 1.4 | 1 | 
48 | CCS(=O)(=O)Nc1ccc2[nH]c3cnc(NCc4ccccc4)cc3c2c1 |  | 3.4 |  | 
49 | Clc1ccc2[nH]c3cnc(NCc4cccc(Oc5ccccc5)c4)cc3c2c1 |  | 1.8 | 1.36 | 
50 | CC(C)(C)C(=O)Nc1ccc2[nH]c3cnc(NCc4ccccc4)cc3c2c1 |  | 14 |  | 
51 | CCCCNc1cc(Cl)cc2c1[nH]c1cnc(NCc3ccccc3)cc12 | 2.1 | 2.6 | 1.6 | 
